Experimental data taken from ChEMBL document CHEMBL5303300, “EUbOPEN Chemogenomics Library - Multiplex” (2023).
Where “and” joins values, the source holds several entries; their conditions need not be identical. Equal values may be shown once.

How the values were obtained:
[1] = system: Fibroblast; test: Multiplex assay against human fibroblast; type: toxicity, cell-based; conditions: number of replicates 2
In short: (§1)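 At seeding, live cells were stained with Hoechst33342, BioTracker Green Microtubule Cytoskeleton Dye, MitoTracker Red and Annexin V Alexa Fluor 680. After compound addition they were imaged on a CQ1 microscope at 37°C and 5% CO2, and CellPathfinder machine-learning gating sorted them into Hoechst high-intensity objects or normal cells, with normal cells further split into healthy, pyknosed or fragmented nuclei and pyknosed cells into mitotic or apoptotic. Tubulin, mitochondrial-mass and membrane-permeability phenotypes are given as per cents of cells with healthy nuclei.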

[2] = system: U2OS; test: Multiplex assay against U2OS; type: toxicity, cell-based; conditions: human, number of replicates 2; in short: as §1
[3] = 24 h, 1 µM, compound concentration 1 uM
[4] = 24 h, 10 µM, compound concentration 10 uM
[5] = 48 h, 1 µM, compound concentration 1 uM
[6] = 48 h, 10 µM, compound concentration 10 uM
[7] = 12 h, 1 µM, compound concentration 1 uM
[8] = 12 h, 10 µM, compound concentration 10 uM

O=S(=O)(c1ccccc1)N(CC(F)(F)F)c1ccc(C(O)(C(F)(F)F)C(F)(F)F)cc1 [T091317]
Population Membrane Permeable-Phenotype (%) [1, 3]: 7% and 15% | Population Mitochondria Different-Phenotype (%) [1, 3]: 5% and 0% | Population Mitotic Cells (%) [1, 3]: 50% and 47% | Population Normal (%) [1, 3]: 100% | Population Pyknosed Nuclei (%) [1, 3]: 29% and 31% | Population Tubulin-Different-Phenotype (%) [1, 3]: 28% and 24% | Total Cell Count [1, 3]: 128 and 204 | Population Apoptotic (%) [1, 4]: 63% and 37% | Population Fragmented Nuclei (%) [1, 4]: 16% and 18% | Population Healthy Nuclei (%) [1, 4]: 47% and 57% | Population Hoechst High Intensity Objects (%) [1, 4]: 0% | Population Membrane Permeable-Phenotype (%) [1, 4]: 8% and 17% | Population Mitochondria Different-Phenotype (%) [1, 4]: 7% and 4% | Population Mitotic Cells (%) [1, 4]: 36% and 62% | Population Normal (%) [1, 4]: 100% and 99% | Population Pyknosed Nuclei (%) [1, 4]: 35% and 24% | Population Tubulin-Different-Phenotype (%) [1, 4]: 65% and 56% | Total Cell Count [1, 4]: 145 and 143 | Population Apoptotic (%) [1, 5]: 75% and 69% | Population Fragmented Nuclei (%) [1, 5]: 10% and 13% | Population Healthy Nuclei (%) [1, 5]: 60% and 54% | Population Hoechst High Intensity Objects (%) [1, 5]: 0% | Population Membrane Permeable-Phenotype (%) [1, 5]: 15% and 14% | Population Mitochondria Different-Phenotype (%) [1, 5]: 0% and 2% | Population Mitotic Cells (%) [1, 5]: 24% and 30% | Population Normal (%) [1, 5]: 100% and 99% | Population Pyknosed Nuclei (%) [1, 5]: 28% and 31% | Population Tubulin-Different-Phenotype (%) [1, 5]: 32% and 24% | Total Cell Count [1, 5]: 128 and 175 | Population Apoptotic (%) [1, 6]: 71% and 78% | Population Fragmented Nuclei (%) [1, 6]: 25% and 16% | Population Healthy Nuclei (%) [1, 6]: 46% and 54% | Population Hoechst High Intensity Objects (%) [1, 6]: 1% and 0% | Population Membrane Permeable-Phenotype (%) [1, 6]: 16% and 26% | Population Mitochondria Different-Phenotype (%) [1, 6]: 4% | Population Mitotic Cells (%) [1, 6]: 28% and 21% | Population Normal (%) [1, 6]: 98% and 99% | Population Pyknosed Nuclei (%) [1, 6]: 27% and 28% | Population Tubulin-Different-Phenotype (%) [1, 6]: 69% and 80% | Total Cell Count [1, 6]: 143 and 134 | Population Apoptotic (%) [2, 7]: 75% and 39% | Population Healthy Nuclei (%) [2, 7]: 62% and 82% | Population Hoechst High Intensity Objects (%) [2, 7]: 2% and 0% | Population Mitochondria Different-Phenotype (%) [2, 7]: 0% and 1% | Population Mitotic Cells (%) [2, 7]: 25% and 60% | Population Normal (%) [2, 7]: 97% and 100% | Population Pyknosed Nuclei (%) [2, 7]: 10% and 12% | Population Tubulin-Different-Phenotype (%) [2, 7]: 52% and 81% | Population Apoptotic (%) [2, 8]: 66% and 45% | Population Healthy Nuclei (%) [2, 8]: 56% and 80% | Population Hoechst High Intensity Objects (%) [2, 8]: 0% | Population Membrane Permeable-Phenotype (%) [2, 8]: 4% and 5% | Population Mitochondria Different-Phenotype (%) [2, 8]: 0% and 2% | Population Mitotic Cells (%) [2, 8]: 33% and 54% | Population Normal (%) [2, 8]: 100% | Population Pyknosed Nuclei (%) [2, 8]: 7% and 13% | Population Tubulin-Different-Phenotype (%) [2, 8]: 40% and 41% | Population Apoptotic (%) [2, 3]: 100% and 56% | Population Healthy Nuclei (%) [2, 3]: 58% and 88% | Population Hoechst High Intensity Objects (%) [2, 3]: 3% and 0% | Population Mitochondria Different-Phenotype (%) [2, 3]: 8% and 0% | Population Normal (%) [2, 3]: 96% and 100% | Population Pyknosed Nuclei (%) [2, 3]: 4% and 7% | Population Tubulin-Different-Phenotype (%) [2, 3]: 59% and 82% | Population Apoptotic (%) [2, 4]: 57% and 52% | Population Healthy Nuclei (%) [2, 4]: 65% and 78% | Population Hoechst High Intensity Objects (%) [2, 4]: 0% | Population Membrane Permeable-Phenotype (%) [2, 4]: 3% and 4% | Population Mitochondria Different-Phenotype (%) [2, 4]: 0% and 5% | Population Mitotic Cells (%) [2, 4]: 42% and 47% | Population Normal (%) [2, 4]: 100% | Population Pyknosed Nuclei (%) [2, 4]: 14% and 16% | Population Tubulin-Different-Phenotype (%) [2, 4]: 40% and 47% | Population Apoptotic (%) [2, 5]: 33% and 36% | Population Healthy Nuclei (%) [2, 5]: 65% and 90% | Population Hoechst High Intensity Objects (%) [2, 5]: 3% and 0% | Population Membrane Permeable-Phenotype (%) [2, 5]: 10% and 1% | Population Mitochondria Different-Phenotype (%) [2, 5]: 10% and 0% | Population Mitotic Cells (%) [2, 5]: 66% and 63% | Population Normal (%) [2, 5]: 96% and 100% | Population Pyknosed Nuclei (%) [2, 5]: 9% and 6% | Population Tubulin-Different-Phenotype (%) [2, 5]: 72% and 84% | Population Apoptotic (%) [2, 6]: 79% and 66% | Population Fragmented Nuclei (%) [2, 6]: 5% and 15% | Population Healthy Nuclei (%) [2, 6]: 81% and 70% | Population Hoechst High Intensity Objects (%) [2, 6]: 0% | Population Membrane Permeable-Phenotype (%) [2, 6]: 4% and 2% | Population Mitochondria Different-Phenotype (%) [2, 6]: 3% and 2% | Population Mitotic Cells (%) [2, 6]: 20% and 33% | Population Normal (%) [2, 6]: 100% | Population Pyknosed Nuclei (%) [2, 6]: 13% | Population Tubulin-Different-Phenotype (%) [2, 6]: 58% and 34%
